Results from ChEMBL document CHEMBL1158326, “Isolation, synthesis, and antiplatelet aggregation activity of resveratrol 3-O-beta-D-glucopyranoside and related compounds” (J Nat Prod, 1997).
≈ marks a conversion by molar mass, not a printed value.

Experiments:
Format in all cases: functional, cell-free
Platelet [1] = test: Inhibition of adenosine diphosphate-induced platelet aggregation in human platelet-rich plasma
In short: (§1)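 Citrated human PRP from forearm-vein blood (3.8% citrate 1:9, spun 1250 rpm for 18 min at room temperature), adjusted to […] with PPP. Platelets stirred at 1000 rpm and preincubated 3 min at 37 °C with compound or 0.25% DMSO. Inducers were ADP 6 µM, adrenalin 2 µM, arachidonic acid 100 µM, or collagen. Turbidimetric aggregometry read-out; IC50 given as mean ± SE.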

Platelet [2] = test: Inhibition of arachidonic acid-induced platelet aggregation in human platelet-rich plasma; in short: as §1
Platelet [3] = test: Inhibition of collagen-induced platelet aggregation in human platelet-rich plasma; in short: as §1

SMILES	IC50 (Platelet [1]) [µg/mL]	IC50 (Platelet [2]) [µg/mL]	IC50 (Platelet [3]) [µg]
COc1ccc(/C=C\c2cc(OC)c(OC)c(OC)c2)cc1O [COMBRETASTATIN A4]	75.2 (≈ 238 µM)		
COc1ccc(/C=C/c2cc(O[C@@H]3O[C@H](CO)[C@@H](O)[C@H](O)[C@H]3O)cc(O[C@@H]3O[C@H](CO)[C@@H](O)[C@H](O)[C@H]3O)c2)cc1	300 (≈ 530 µM)		
OC[C@H]1O[C@@H](Oc2cc(O)cc(/C=C\c3ccc(O)cc3)c2)[C@H](O)[C@@H](O)[C@@H]1O [Z-PICEID]	120 (≈ 308 µM)		
COc1ccc(/C=C/c2cc(O)cc(O)c2)cc1 [RESVERATROL 4'-METHYL ETHER]	119 (≈ 492 µM)		
COc1ccc(/C=C\c2cc(O)cc(O)c2)cc1	101 (≈ 415 µM)		33.9
COc1ccc(/C=C/c2cc(OC)c(OC)c(OC)c2)c(O)c1	300 (≈ 948 µM)		

Further lines, with some results ahead:

IC50 (Platelet [1]) [µg/mL]	IC50 (Platelet [2]) [µg/mL]	SMILES	IC50 (Platelet [3]) [µg]
300 (≈ 530 µM)		COc1ccc(/C=C\c2cc(O[C@@H]3O[C@H](CO)[C@@H](O)[C@H](O)[C@H]3O)cc(O[C@@H]3O[C@H](CO)[C@@H](O)[C@H](O)[C@H]3O)c2)cc1	
84.9 (≈ 217 µM)	57.2 (≈ 147 µM)	OC[C@H]1O[C@@H](Oc2cc(O)cc(/C=C/c3ccc(O)cc3)c2)[C@H](O)[C@@H](O)[C@@H]1O [PICEID]	
198 (≈ 490 µM)		COc1ccc(/C=C\c2cc(O)cc(O[C@@H]3O[C@H](CO)[C@@H](O)[C@H](O)[C@H]3O)c2)cc1	
300 (≈ 742 µM)		COc1ccc(/C=C/c2cc(O)cc(O[C@@H]3O[C@H](CO)[C@@H](O)[C@H](O)[C@H]3O)c2)cc1	
60.6 (≈ 182 µM)		COc1ccc(/C=C\c2cc(OC)c(OC)c(OC)c2)c(O)c1O [COMBRETASTATIN A-1]	
300 (≈ 627 µM)		COc1ccc(/C=C/c2cc(OC)c(OC)c(OC)c2)c(O[C@@H]2O[C@H](CO)[C@@H](O)[C@H](O)[C@H]2O)c1	
